Data set [1] relates to Rattus norvegicus. Nature of the data set: Toxicity in ovariectomized Sprague-Dawley rat osteoporosis model assessed as body weight loss at […], po administered once daily for 5 times per week. It is filed as organism-based. To be noted: in vivo.
The test system of data set [2] is Rattus norvegicus. Put plainly: Toxicity in ovariectomized Sprague-Dawley rat osteoporosis model assessed as induction of hypercalcemia at […], po administered once daily for 5 times per week. Conditions: in vivo. It counts as organism-based.
The nature of data set [3]: Total clearance in Sprague-Dawley rat at 100 ug/kg, iv. It counts as ADME, organism-based. To be noted: in vivo, 0.1 mg/kg. The procedure, abridged:
(§1)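 Rats given 100 µg/kg orally or intravenously; F, T1/2, Cmax, AUCinf, MRT and total clearance derived.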

Data set [4] has as its target T1, Vitamin D3 receptor (Homo sapiens) (UniProt P11473).
T1 sequence (whole entry): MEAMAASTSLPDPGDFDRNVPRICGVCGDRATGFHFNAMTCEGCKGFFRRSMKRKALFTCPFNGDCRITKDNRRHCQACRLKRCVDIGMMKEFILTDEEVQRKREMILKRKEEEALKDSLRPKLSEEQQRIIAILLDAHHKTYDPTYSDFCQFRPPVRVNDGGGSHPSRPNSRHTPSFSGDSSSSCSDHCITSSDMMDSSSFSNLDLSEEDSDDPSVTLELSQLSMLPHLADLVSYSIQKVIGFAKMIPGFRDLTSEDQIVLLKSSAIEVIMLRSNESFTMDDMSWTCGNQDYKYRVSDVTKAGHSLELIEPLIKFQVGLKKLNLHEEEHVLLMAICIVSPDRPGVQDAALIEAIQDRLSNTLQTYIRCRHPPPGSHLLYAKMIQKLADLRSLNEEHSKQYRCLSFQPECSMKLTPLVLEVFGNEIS
Put plainly: Agonist activity at human VDR in human MG63 cells assessed as stimulation of VDRE-mediated luciferase reporter gene activity relative to 1,25(OH)2D3. It counts as functional, cell-based. Also noted: concentration or dose not given beside the values. Conditions: MG-63.

Data set [5] deals with T1, Vitamin D3 receptor (Homo sapiens). Nature of the data set: Agonist activity at human VDR in human MG63 cells assessed as stimulation of osteocalcin production by enzyme immunoassay relative to 1,25(OH)2D3. It counts as functional, cell-based. Details: concentration or dose not given beside the values. To be noted: MG-63.
In data set [6] the test system is Rattus norvegicus. Nature of the data set: Prevention of bone mineral density loss in ovariectomized Sprague-Dawley rat osteoporosis model administered orally once daily for 5 times per week. It is filed as functional, organism-based. In a few lines:
(§2)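 Female Sprague–Dawley rats, 8 weeks old, ovariectomized or sham-operated; from one day post-surgery, OVX groups (n = 8) given 0.22, 0.67 or 2.0 µg/kg orally in MCT vehicle (1 mL/kg), five times per week for 4 weeks. 24 h after last dose, serum calcium by autoanalyzer and distal femur BMD by dual-energy X-ray absorptiometry.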

Data set [7] is described as follows: Mean residence time in Sprague-Dawley rat at 100 ug/kg, po. It counts as ADME, organism-based. Conditions: in vivo, 0.1 mg/kg. The procedure, abridged:
as §1

The nature of data set [8]: Half life in Sprague-Dawley rat at 100 ug/kg, po. It counts as ADME, organism-based. Conditions: in vivo, 0.1 mg/kg. The procedure, abridged:
as §1

Data set [9] can be described thus: Total clearance in Sprague-Dawley rat at 100 ug/kg, po. It is filed as ADME, organism-based. Conditions: in vivo, 0.1 mg/kg. In a few lines:
as §1

The test system of data set [10] is Rattus norvegicus. Nature of the data set: Toxicity in ovariectomized Sprague-Dawley rat osteoporosis model assessed as induction of hypercalcemia at 2 ug/kg, po administered once daily for 5 times per week. It counts as organism-based. Conditions: in vivo, 0.002 mg/kg. The procedure, abridged: as §2
A short description of data set [11]: AUC (infinity) in Sprague-Dawley rat at 100 ug/kg, iv. It is filed as ADME, organism-based. Details: dose 100 ug/kg, time infinity, route intravenous. To be noted: plasma, 0.1 mg/kg. The procedure, abridged:
as §1

For data set [12], the system named is Rattus norvegicus. Nature of the data set: Toxicity in ovariectomized Sprague-Dawley rat osteoporosis model assessed as body weight loss at 2 ug/kg, po administered once daily for 5 times per week. It is filed as organism-based. To be noted: in vivo, 0.002 mg/kg.
Data set [13] in a line: Cmax in Sprague-Dawley rat at 100 ug/kg, po. It counts as ADME, organism-based. Details: dose 100 ug/kg, route oral. Conditions: in vivo, 0.1 mg/kg. The procedure, abridged: as §1
Data set [14] in a line: Half life in Sprague-Dawley rat at 100 ug/kg, iv. It counts as ADME, organism-based. Conditions: in vivo, 0.1 mg/kg. The procedure, abridged: as §1
A short description of data set [15]: Mean residence time in Sprague-Dawley rat at 100 ug/kg, iv. It is filed as ADME, organism-based. Conditions: in vivo, 0.1 mg/kg. In a few lines: as §1
Data set [16] is described as follows: Oral bioavailability in Sprague-Dawley rat at 100 ug/kg. Conditions: in vivo, 0.1 mg/kg. It is filed as ADME, organism-based. In a few lines:
as §1

Data set [17] can be described thus: AUC (infinity) in Sprague-Dawley rat at 100 ug/kg, po. It is filed as ADME, organism-based. Details: dose 100 ug/kg, time infinity, route oral. To be noted: plasma, 0.1 mg/kg. The procedure, abridged:
as §1

One may read the clearance as the rate of elimination divided by the concentration. The term MRT denotes the average time that molecules of a dose stay in the body. For orientation: half-life means the time needed for the level to fall by half in the phase considered. For orientation: CL/F means clearance divided by bioavailability, as obtained after extravascular dosing. For orientation: AUC(0-inf) means the area under the concentration-time curve extrapolated to infinity. In general, Cmax refers to the maximum level reached in the sampled fluid or tissue. Usually bioavailability stands for the share of a dose that reaches the circulation, judged against a reference dose that is usually intravenous.

Consider `CCC(CC)(c1ccc(OCC(O)C(C)(C)C)c(C)c1)c1ccc(OC[C@@H](O)CCC(=O)O)c(C)c1` (mixture of isomers), for which the Activity result was “Non-toxic” in data set [1]; “Non-toxic” in [2]; 20% in [4]; 484% in data set [5]; “Toxic” in data set [10]; “Toxic” in data set [12]. This compound also gave a clearance in data set [3] of 1.47 mL/min/kg. Moreover, the inhibition result in data set [6] is “Dose-dependent effect”. Besides, the results for the MRT in [7] and in [15] were 12.3 h and 9.2 h, respectively. The results for the half-life in [8] and in data set [14] were 8 h and 10.6 h, respectively. In data set [9], this compound had an apparent clearance CL/F of 11.5 mL/min/kg. Moreover, the figures for the area under the curve AUC(0-inf) in data set [11] and in data set [17] were 1150 ng·h/mL and 151 ng·h/mL, respectively. In data set [13], this compound registered a Cmax of 11.6 ng/mL. This compound registered a bioavailability in data set [16] of 13%.
Take `CCC(CC)(c1ccc(CCC(O)C(C)(C)C)c(C)c1)c1ccc(OC[C@@H](O)CCC(=O)O)c(C)c1` (mixture of isomers): the Activity in data set [4] worked out at 52%; in [5], 68%.
As for `CCC(CC)(c1ccc(OCCCCC(=O)O)c(C)c1)c1ccc(OCC(O)C(C)(C)C)c(C)c1` (racemic), the clearance in data set [3] is 50.9 mL/min/kg. Besides, the Activity in data set [4] turned out to be 19%; in data set [5], 205%. Moreover, the figures for the MRT in data set [7] and in data set [15] were 3.8 h and 0.5 h, respectively. The values for the half-life in [8] and in data set [14] were 3.1 h and 1.3 h, respectively. This compound gave a CL/F in [9] of 156 mL/min/kg. The total exposure AUC(0-inf) in data set [11] is 32.9 ng·h/mL; in data set [17], 10.9 ng·h/mL. Also, the Cmax in data set [13] stood at 3.6 ng/mL. The compound further gave a bioavailability in [16] of 33%.
Turning to `CCC(CC)(c1ccc(CCC(O)C(C)(C)C)c(C)c1)c1ccc(OCCCCC(=O)O)c(C)c1` (racemic), the results for the Activity in data set [4] and in data set [5] were 31% and 368%, respectively.
For the compound `CCC(CC)(c1ccc(CCC(O)C(C)(C)C)c(C)c1)c1ccc(OCCCCCC(=O)O)c(C)c1` (racemic), the Activity was 16% in data set [4] and 168% in data set [5].
`CCC(CC)(c1ccc(CCC(O)C(C)(C)C)c(C)c1)c1ccc(OCCCCCCC(=O)O)c(C)c1` (racemic): the results for the Activity in data set [4] and in data set [5] were 2.2% and 9.3%, respectively.
In the case of `CCC(CC)(c1ccc(OCC(=O)O)c(C)c1)c1ccc(OCC(O)C(C)(C)C)c(C)c1` (racemic), the Activity in data set [4] was 1.4%; in [5], less than 13%.
As to `CCC(CC)(c1ccc(OCCC(=O)O)c(C)c1)c1ccc(OCC(O)C(C)(C)C)c(C)c1` (racemic), the Activity came to 6.2% in data set [4] and 49% in data set [5].
For `CCC(CC)(c1ccc(OCCCC(=O)O)c(C)c1)c1ccc(OCC(O)C(C)(C)C)c(C)c1` (racemic), in that order: 2.6% and less than 13%.
